Reference: PubChem BioAssay
The other results are listed elsewhere or left out. Unmarked numbers belong to inactive results. Active and inactive are the calls of the source.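 Rule for the calls, unless noted: active = activation above the solvent-only control well mean plus 3 SD, set per plate batch (cut at about 110% in these data); inactive = the rest.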

Each molecule was assayed against Signal transducer and activator of transcription 3 (Homo sapiens) (UniProt P40763) (assay: STAT3 reporter activation by STAT1 hits, confirmation, counter-screen for STAT1 activator project, U3A cells, luciferase, luminescence (AID 1316;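 note: 0% = no luminescence and 100% = median IL-6 plus DMSO wells; higher means more STAT3 reporter activation so hits are non-selective activators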)). Details: IL-6, luminescence, at 5.7 µM, active compounds read high, 100 = IL-6 alone, no compound effect, cells lack STAT1.

Row | Structure (SMILES) | activation (% of control)
1 | COc1ccc2nc(NC(=O)c3ccc(Br)s3)sc2c1 | 99.8%
2 | O=C(Nc1ccc2oc(-c3ccccc3F)nc2c1)c1ccco1 | 104%
3 | O=C(Nc1ccc2c(c1)CCC2)c1ccc(Br)s1 | 114% (active)
4 | CN(c1ccc(C(=O)NCCC2=CCCCC2)cc1)S(C)(=O)=O | 121% (active)
5 | CC1CN/C(=C\C(=O)c2ccc(Br)cc2)C(=O)N1 (stereo not drawn) | 87.3%
6 | Cc1ccccc1Nc1nc(N)nc(CSc2ccccc2)n1 | 127% (active)
7 | CCn1c(/C=C/c2ccc([N+](=O)[O-])o2)nc2ccccc2c1=O | 102%
8 | Cc1[nH]n(-c2ccccc2)c(=O)c1/C=N/NC(=O)c1ccoc1C | 108%
9 | CCOC(=O)/C(C#N)=C/c1ccc(N2CCCCC2)cc1 | 108%
10 | Cc1ccc(NC(=O)c2csc3c2CCCC3)cc1 | 111% (active)
11 | COc1ccc(/C=N/Nc2nc3ccccc3o2)cc1OC | 108%
12 | COc1ccc(-c2csc(Cc3nc(O)cs3)n2)cc1 | 124% (active)
13 | Cc1cccc(NC(=O)Nc2ccc3c(c2)OCO3)n1 | 121% (active)
14 | CC(=O)Nc1cccc(-c2csc(Nc3cccc(C)n3)n2)c1 | 106%
15 | c1ccc(Nc2nc(-c3ccncc3)cs2)nc1 | 126% (active)
16 | O=C(c1cc(-c2cccs2)on1)N1CCCCC1 | 105%
17 | COc1ccc(/C=N/Nc2nc3ccccc3c(=O)[nH]2)cc1 | 102%
18 | Cc1nn(-c2ccc([N+](=O)[O-])cc2)c(N)c1-c1ccccc1 | 126% (active)
19 | COc1ccc(-n2nnnc2-c2nc3ccccc3s2)cc1 | 111% (active)
20 | Cc1ccc(NC(=O)Nc2ccc3oc(C)nc3c2)cc1 | 102%

Row | Structure (SMILES) | activation (% of control)
21 | CC(=O)c1sc(NC(=O)c2ccc(C)cc2)nc1C | 94.7%
22 | COc1ccc(-n2ncc3c(N4CCCc5ccccc54)ncnc32)cc1 | 112% (active)
23 | COc1ccccc1-c1cc(C(=O)N2CCCCC2)no1 | 116% (active)
24 | CCOc1ccc2nc(C(=O)N3CCCC(C)C3)sc2c1 (stereo not drawn) | 97.8%
25 | COc1ccc(-c2csc(-c3cccs3)n2)cc1OC | 114% (active)
26 | CN1C(=O)/C(=C/C=C2\SCCN2C)OC1=S | 118% (active)
27 | COc1ccc(CS(=O)/C(Cl)=C(/Cl)C(=O)Nc2ccc(OC)nc2)cc1 (stereo not drawn) | 105%
28 | Cc1cccc(N=Nc2c(O)[nH]c3ccc(F)cc23)c1 | 109%
29 | Cc1cc(Cl)ccc1OCc1nc(-c2ccncc2)no1 | 106%
30 | Cn1nnc2cc(C(=O)NCCC3=CCCCC3)ccc21 | 119% (active)
31 | Cc1cc(C)c2nc(NC(=O)C3CCCO3)sc2c1 (stereo not drawn) | 195% (active)
32 | CCC(=O)NC(=Nc1nc2ccccc2s1)NC(=O)CC | 112% (active)
33 | CCNc1nc(-c2cc3ccccc3o2)cs1 | 103%
34 | COc1ccc2nc(SCc3ccccc3)nc(C)c2c1 | 107%
35 | Clc1ccc(Nc2nc(-c3cccs3)cs2)nc1 | 133% (active)
36 | CCc1ccc(NC2Nc3cc(C)nn3S2)cc1 (stereo not drawn) | 126% (active)
37 | Cc1noc(C)c1/C=N/Nc1ccc2ccccc2n1 | 149% (active)
38 | COc1ccc2oc(-c3cccc(NC(=O)CSc4ccc(Cl)cc4)c3)nc2c1 | 100%
39 | O=C(NCCCn1ccnc1)c1cc(-c2ccccc2)on1 | 132% (active)
40 | COc1ccc(NC(=O)/C(Cl)=C(/Cl)S(=O)Cc2ccc(C)cc2)cn1 (stereo not drawn) | 103%

What follows are molecules tested against Oxysterols receptor LXR-beta (Homo sapiens) (UniProt P55055) (assay: LXR agonists, Gal4 luciferase reporter, confirmation, counter-screen for hcDAF-12 agonist project, cell-based, luminescence, HEK293, H. contortus campaign (AID 743027;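 active = mean percent activation of the reporter above a cutoff set as the average over tested compounds plus their standard deviation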)). Details: HEK293 Gal4-LXR tk-luc reporter, 24 h, at 6.8 µM, active compounds read high, normalized: DMSO 0%, positive control 100%.
Method in brief: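 Assay system: Gal4-LXR and tk-luc reporter transfected HEK293 cells; Compound: 6.8 µM single dose; Times: one-day compound treatment at 37 °C; Technique: One-Glo luciferase luminescence; Read-out basis: % activation relative to DMSO and positive-control wells; Benchmarks: DMSO low control, positive-control high control; Repeats: three replicates per compound.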

Oxysterols receptor LXR-beta (Homo sapiens), sequence (P55055 whole entry, looked up, the tested form may be a part): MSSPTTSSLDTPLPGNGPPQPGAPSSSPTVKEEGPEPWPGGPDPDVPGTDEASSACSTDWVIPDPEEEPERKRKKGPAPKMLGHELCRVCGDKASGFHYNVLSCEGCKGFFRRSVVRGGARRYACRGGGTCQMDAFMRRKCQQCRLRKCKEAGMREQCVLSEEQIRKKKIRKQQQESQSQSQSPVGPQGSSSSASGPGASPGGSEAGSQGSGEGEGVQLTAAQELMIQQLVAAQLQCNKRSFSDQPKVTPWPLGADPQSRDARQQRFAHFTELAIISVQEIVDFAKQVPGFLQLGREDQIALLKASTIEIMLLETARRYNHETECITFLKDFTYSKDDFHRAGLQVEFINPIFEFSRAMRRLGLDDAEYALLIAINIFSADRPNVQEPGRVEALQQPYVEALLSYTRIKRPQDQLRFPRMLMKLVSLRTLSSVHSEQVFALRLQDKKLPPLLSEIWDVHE

Row | Structure (SMILES) | activation [%]
41 | O=C(Nc1ccc2c(c1)CCC2)c1ccc(Br)s1 | 2.03
42 | Cc1ccccc1Nc1nc(N)nc(CSc2ccccc2)n1 | 1.61
43 | Cc1ccc(NC(=O)c2csc3c2CCCC3)cc1 | 1.06
44 | COc1ccc(-c2csc(Cc3nc(O)cs3)n2)cc1 | 1.22
45 | Cc1cccc(NC(=O)Nc2ccc3c(c2)OCO3)n1 | 0.92
46 | CC(=O)Nc1cccc(-c2csc(Nc3cccc(C)n3)n2)c1 | 1.08
47 | c1ccc(Nc2nc(-c3ccncc3)cs2)nc1 | 1.73
48 | COc1ccc(-n2nnnc2-c2nc3ccccc3s2)cc1 | 1.88
49 | CCOc1ccc2nc(C(=O)N3CCCC(C)C3)sc2c1 (stereo not drawn) | 1.14
50 | Cc1cc(C)c2nc(NC(=O)C3CCCO3)sc2c1 (stereo not drawn) | 1.55
51 | CCNc1nc(-c2cc3ccccc3o2)cs1 | 2.08
52 | COc1ccc2nc(SCc3ccccc3)nc(C)c2c1 | 1.78
53 | Clc1ccc(Nc2nc(-c3cccs3)cs2)nc1 | 2.13
54 | Cc1noc(C)c1/C=N/Nc1ccc2ccccc2n1 | 1.54

These molecules were tested on Nuclear hormone receptor DAF-12 (Haemonchus contortus) (assay: H. contortus DAF-12 receptor agonists, confirmation, cell-based, luminescence, HEK293, lit1-tk-luc, triplicate (AID 743032;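 active = mean activation across triplicate tests above the threshold derived from the earlier primary screen, cut at about 5.5% in these data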;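 note: 0% = DMSO only wells and 100% = 3 µM Δ7-dafachronic acid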)). Details: HEK293 hcDAF-12 lit1-tk-luc reporter, at 6.8 µM, active compounds read high, % of Δ7-dafachronic acid response.

Row | Structure (SMILES) | activation
55 | O=C(Nc1ccc2c(c1)CCC2)c1ccc(Br)s1 | 7.91% (active)
56 | Cc1ccccc1Nc1nc(N)nc(CSc2ccccc2)n1 | 8.23% (active)
57 | Cc1ccc(NC(=O)c2csc3c2CCCC3)cc1 | 6.25% (active)
58 | COc1ccc(-c2csc(Cc3nc(O)cs3)n2)cc1 | 7.02% (active)
59 | Cc1cccc(NC(=O)Nc2ccc3c(c2)OCO3)n1 | 4.11%
60 | CC(=O)Nc1cccc(-c2csc(Nc3cccc(C)n3)n2)c1 | 3.26%
61 | c1ccc(Nc2nc(-c3ccncc3)cs2)nc1 | 8.34% (active)
62 | COc1ccc(-n2nnnc2-c2nc3ccccc3s2)cc1 | 12.8% (active)
63 | CCOc1ccc2nc(C(=O)N3CCCC(C)C3)sc2c1 (stereo not drawn) | 4.22%
64 | Cc1cc(C)c2nc(NC(=O)C3CCCO3)sc2c1 (stereo not drawn) | 6.1% (active)
65 | CCNc1nc(-c2cc3ccccc3o2)cs1 | 8.18% (active)
66 | COc1ccc2nc(SCc3ccccc3)nc(C)c2c1 | 5.65% (active)
67 | Clc1ccc(Nc2nc(-c3cccs3)cs2)nc1 | 13.6% (active)
68 | Cc1noc(C)c1/C=N/Nc1ccc2ccccc2n1 | 15.2% (active)
